Compound activity: PubChem, several laboratories
A selection: hits, their analogues and other compounds. The true share with any hit is near 2.4%.
JMJD2C inh – blocks human GASC-1 demethylase activity. Q9H3R0. GST-JMJD2C(1-420) H3K9me3 demethylation, DELFIA europium. inhibition, % at 2.35 µM. actives 0.069% (n = 330,000);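 active = more than half of a compound's replicate wells show inhibition beyond 50%, single wells judged on their own value; inconclusive = some, but no more than half, of replicates pass 50% inhibition; inactive = no replicate passes 50% inhibition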;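 note: signal counts dimethyl H3K9 product captured on neutravidin plate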
T cruzi repl – blocks replication of Trypanosoma cruzi | AID 1885 | inhibition, % (no concentration beside the values) | T. cruzi beta-gal in NIH3T3, luminescence, 90 h | actives 1.4% (n = 300,000);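 active = mean inhibition across valid replicates above about 55%, limit read from the data; inconclusive = mean below that limit but half or more replicates reach it; inactive = mean below it, under half of replicates reach it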;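 note: signal also drops with host cell toxicity which is not excluded here; higher percent means less beta-gal luminescence so fewer parasites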
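System: mouse NIH/3T3 fibroblasts infected with β-gal-expressing T. cruzi Tulahuen C4 / Input: NIH/3T3 cells, 5,000 per well / Buffer or medium: Low-serum DMEM with 2% FBS / Probe or stimulus: 5000 reporter trypomastigotes per well / Schedule: ≥90 h infection period, 3 h prior cell attachment / Measured by: GalScreen luminescence, 60 min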
PP5 primary – PP5 (human) phosphatase inhibition; P53041; purified PP5c, OMFP substrate fluorescence; inhibition, % at 6.7 µM; actives 0.18% (n = 320,000);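 active = inhibition above the campaign's mean inhibition across all tested compounds plus 3 SD, cut at about 9.5% in these data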
CTSL1 counter – blocks F. hepatica cathepsin L1 in PFM18AAP counter-screen | AID 1906 | actives 0.49% (n = 300,000) | recombinant F. hepatica cathepsin L1, Z-Leu-Arg-MCA fluorescence | inhibition, % at 5.96 µM;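 active = inhibition above the mean of all tested compounds plus 3 SD, set per screening campaign, cut at about 17% in these data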
Cardio protect – modulators protecting cardiomyocytes from myocardial damage | H9c2 cardiomyocytes, H2O2 injury protection, ATPLite, 2 h | protection from H2O2 cell death, % at 20 µM | actives 0.63% (n = 360,000);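 active = compounds giving at least 50% protection of heart cells from peroxide-induced death in the single-dose screen, raw or plate-pattern-corrected value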
p-CIP stab down – p/CIP protein destabilization; actives 0.01% (n = 290,000); AID 1984; decrease of EGFP signal, % at 10 µM; F442A p/CIP-EGFP cells, EGFP fluorescence, 16 h;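 active = EGFP signal decrease of at least 30% at 10 µM or well 3 SD below plate mean, unless failing retest; inactive = the rest, including hits failing retest or dose response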
Target sequence (Q05BA5 1-1403): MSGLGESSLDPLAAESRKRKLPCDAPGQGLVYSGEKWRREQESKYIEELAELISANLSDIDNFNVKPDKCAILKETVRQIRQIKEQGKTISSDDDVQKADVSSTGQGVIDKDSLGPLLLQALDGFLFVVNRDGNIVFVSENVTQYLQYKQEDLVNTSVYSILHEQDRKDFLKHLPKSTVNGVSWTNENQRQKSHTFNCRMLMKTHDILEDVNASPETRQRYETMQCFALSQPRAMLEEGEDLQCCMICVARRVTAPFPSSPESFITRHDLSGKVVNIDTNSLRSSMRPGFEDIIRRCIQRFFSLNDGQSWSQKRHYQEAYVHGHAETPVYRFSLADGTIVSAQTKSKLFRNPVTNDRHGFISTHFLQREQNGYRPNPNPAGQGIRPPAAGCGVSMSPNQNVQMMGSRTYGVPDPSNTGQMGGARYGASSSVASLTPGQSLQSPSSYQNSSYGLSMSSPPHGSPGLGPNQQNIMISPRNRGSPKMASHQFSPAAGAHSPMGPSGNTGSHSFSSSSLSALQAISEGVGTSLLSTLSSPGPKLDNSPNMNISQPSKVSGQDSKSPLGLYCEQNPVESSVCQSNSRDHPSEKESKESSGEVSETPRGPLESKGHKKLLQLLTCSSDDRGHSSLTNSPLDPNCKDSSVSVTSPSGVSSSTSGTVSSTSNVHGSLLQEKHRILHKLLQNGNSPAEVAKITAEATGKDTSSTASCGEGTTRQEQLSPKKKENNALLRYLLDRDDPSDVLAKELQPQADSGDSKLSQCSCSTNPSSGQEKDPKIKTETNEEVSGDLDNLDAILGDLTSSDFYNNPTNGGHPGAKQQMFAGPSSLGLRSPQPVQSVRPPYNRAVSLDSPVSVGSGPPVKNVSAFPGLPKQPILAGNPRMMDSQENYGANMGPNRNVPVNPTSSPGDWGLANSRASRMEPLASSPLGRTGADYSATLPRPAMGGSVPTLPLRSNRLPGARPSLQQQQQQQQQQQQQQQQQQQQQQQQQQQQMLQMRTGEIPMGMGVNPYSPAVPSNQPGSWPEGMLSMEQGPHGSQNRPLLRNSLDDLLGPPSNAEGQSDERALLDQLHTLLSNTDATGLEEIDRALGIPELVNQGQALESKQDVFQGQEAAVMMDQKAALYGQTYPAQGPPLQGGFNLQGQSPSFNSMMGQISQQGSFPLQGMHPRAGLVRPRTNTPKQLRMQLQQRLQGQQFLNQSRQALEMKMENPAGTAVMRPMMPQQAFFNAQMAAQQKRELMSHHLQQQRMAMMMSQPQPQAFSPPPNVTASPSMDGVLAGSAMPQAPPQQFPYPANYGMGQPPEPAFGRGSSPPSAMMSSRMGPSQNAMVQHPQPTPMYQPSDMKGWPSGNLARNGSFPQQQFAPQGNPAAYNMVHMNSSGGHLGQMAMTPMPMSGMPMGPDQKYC
Numbers stand for hits; i = inactive; ? = inconclusive; nt = no result shown.

SMILES	JMJD2C inh	T cruzi repl	PP5 primary	CTSL1 counter	Cardio protect	p-CIP stab down
O=C(Nc1ccccc1N1CCCC1)c1ccc([N+](=O)[O-])cc1Cl	i	56	i	i	i	i
CCCCN(C(=O)c1ccc(C#N)cc1)c1c(N)n(CCC)c(=O)[nH]c1=O	i	i	i	i	i	i
CC(=O)c1cccc(CN(C)CC2CCCN(CCc3ccccc3C)C2)c1 (stereo not drawn)	i	i	nt	nt	i	i
CCOc1cc(NC(=S)NCCOC)c(OCC)cc1NC(=O)c1cccs1	69	i	i	i	nt	i
Cc1cc(C)c(S(=O)(=O)c2cc(F)ccc2C)c(Cl)n1	i	65	i	i	i	i
Cc1cc(C)c(NC(=O)CN(C)C(=O)C2CC(=O)N(c3cccc4ccccc34)C2)c(C)c1 (stereo not drawn)	nt	nt	i	nt	i	nt
Cc1ccc(C(=O)NCCNC(=O)Cc2ccccc2)cn1	i	i	i	i	i	i
COc1cccc(N2CCN(c3ccc(S(=O)(=O)N4CCN(C)CC4)cc3[N+](=O)[O-])CC2)c1	i	nt	nt	nt	i	nt
COc1nonc1NC(=O)CSc1nc2ccccc2[nH]1	i	i	i	i	i	i
Cc1c(C(=O)Nc2ccc(Cl)cc2)c2ccccn2c1C(=O)c1ccc(F)cc1	i	i	i	i	i	i
COc1ccc(CN2CCC(C(=O)Nc3ccc(Oc4cccnc4)cc3)CC2)c(C)c1C	i	i	i	i	i	i
COc1cc(/C=N/NC(=O)c2sc3nc(C)cc(C)c3c2N)ccc1O	i	i	i	i	53.1	i
CC(C)[C@H](NC(=O)OCc1ccccc1)C(=O)OCC(=O)N1CCN(c2ccccc2)CC1	i	i	i	i	i	nt
COc1ccc2oc(C(=O)OCC(=O)Nc3cc(S(=O)(=O)N4CCOCC4)ccc3OC)c(C)c2c1	i	i	i	i	i	nt
CCC(C)n1c(SCC(=O)NC(=O)Nc2ccc3c(c2)OCCO3)nc2ccccc2c1=O (stereo not drawn)	i	66	i	i	i	i
CCN(CC)S(=O)(=O)c1ccc(N2CCN(c3cccc(OC)c3)CC2)c([N+](=O)[O-])c1	i	64.5	i	i	i	i
Cc1[nH]n(-c2ccccc2)c(=O)c1/C=N/NC(=O)c1ccccc1F	i	i	i	i	i	i
COc1ccc(N2CCN(C(=O)CCCN3C(=O)c4cccc5cccc(c45)C3=O)CC2)cc1	i	75	i	i	i	i
CCOC(=O)CSc1nnc(CSc2nc3ccccc3c(=O)[nH]2)n1-c1ccccc1	i	i	i	i	51	i
CCCCCOC(=O)C1C2C=CC3(CN(c4ccccc4C)C(=O)C13)O2 (stereo not drawn)	i	i	i	18.6	i	i
CCOC(=O)Cc1csc(NC(=O)NC2(C(F)(F)F)Oc3ccccc3O2)n1	i	i	i	i	50.2	i
Cc1cccc(C)c1NC(=O)CN(C)CC(=O)Nc1cc(Cl)ccc1C#N	i	i	i	i	i	i
COc1ccc(NS(=O)(=O)c2cccc(NC(=O)c3cnccn3)c2)cc1Br	i	68	i	i	i	i
COc1ccc(NC(=O)CN2C(=O)NC(C)(c3ccccc3)C2=O)cc1Cl (stereo not drawn)	i	i	i	i	i	i
Cc1ccn2c(Nc3ccc4c(c3)OCO4)c(-c3ccccn3)nc2c1	i	i	i	i	i	i
SMILES	JMJD2C inh	T cruzi repl	PP5 primary	CTSL1 counter	Cardio protect	p-CIP stab down
CCC1CCc2sc(C(=O)NC3CCN(Cc4ccccc4)CC3)cc2C1 (stereo not drawn)	i	60	i	i	i	nt
CCOc1cccc(-c2c(C(=O)N/N=C/c3ccc(Br)cc3)nnn2-c2nonc2N)c1	i	i	i	i	i	i
COc1cc2c(cc1OC)CN(c1nc(CN3CCCC3)nc3sc(C)c(C)c13)CC2	i	69.3	i	i	i	i
COc1ccc(S(=O)(=O)NCC(c2cccnc2)N2CCN(Cc3ccccc3)CC2)cc1 (stereo not drawn)	i	54.6	i	i	i	i
COc1ccc(-c2cc3c(=O)n(CC(=O)NCCCN4CCC(N5CCCCC5)CC4)nc(C)n3n2)cc1	i	56	i	i	i	i
Cc1ccccc1-c1ccc(Nc2ccc(N3CCOCC3)cc2)nn1	i	70	i	i	i	i
CC(=O)n1cc([C@H]2C=C(C(=O)N3CCN(Cc4ccc5c(c4)OCO5)CC3)O[C@@H](OCc3ccc(CO)cc3)C2)c2ccccc21	i	56	i	i	i	i
CCOC(=O)C1=C(COC(=O)COc2cc(C)ccc2C)NC(=O)NC1C (stereo not drawn)	i	i	i	i	i	nt
NS(=O)(=O)c1ccc(NC(=O)COC(=O)COc2ccc(Br)cc2)cc1	i	i	i	i	i	i
COc1cccc(-c2nc(NCC3CCCO3)c3ccccc3n2)c1O (stereo not drawn)	i	i	i	i	i	i
COc1ccc(NC(=O)c2nc[nH]c2C(=O)NCCCCCNC(=O)OC(C)(C)C)cc1	i	nt	i	i	nt	nt
CCOc1ccc2[nH]c(=O)c(CN(Cc3ccco3)C(CC)c3nnnn3Cc3ccccc3)cc2c1 (stereo not drawn)	i	i	i	i	85.5	i
O=C(CN(Cc1cccs1)S(=O)(=O)c1ccc(S(=O)(=O)NC2CCCCC2)cc1)Nc1ccccc1	i	57.3	i	i	i	i
Nc1c(C(=O)Nc2ccccc2)c2nc3ccccc3nc2n1-c1ccc(O)cc1	i	59	i	i	i	i
ClC1=C(Cl)C(Cl)=C(Cl)C1=C/C=C/c1ccccc1	i	63	i	i	i	i
CCN(CC)C(=O)c1ccc(-c2nnc(Nc3ccc(O)cc3)c3ccccc23)cc1	i	i	i	i	58.8	i
O=C(OC1CCCC1)c1ccc(Cl)cc1Cl	nt	nt	nt	nt	i	nt
Cc1ccc(S(=O)(=O)/N=C2\C(=O)c3ccccc3C([O-])=C2n2cc[n+](CCC(C)C)c2)cc1	i	i	i	i	i	i
CSc1nc(N(C)C)nc(N(C)C#N)n1	i	i	i	i	i	i
O=C(CN(c1cccc([N+](=O)[O-])c1)S(=O)(=O)c1ccccc1)N(Cc1ccccc1)Cc1ccccc1	i	i	i	17.5	i	i
CN(C)Cc1nc2ccccc2c(=O)n1Cc1nc(-c2cc3ccccc3o2)cs1	i	64.8	i	i	i	i
Cc1c(C(=O)Nc2cccc([N+](=O)[O-])c2)csc1-c1ccccc1	i	60	i	i	i	i
CCOc1ccc(NC(=O)c2cc3c(=O)n(C)c4ccccc4c3n2C)cc1	i	i	i	i	66	i
CCCn1ccnc1SC(C)C(=O)Nc1c(C)n(C)n(-c2ccccc2)c1=O (stereo not drawn)	i	nt	i	nt	i	nt
O=C(Oc1ccc[nH]c1=O)c1ccccc1	nt	nt	nt	nt	i	nt
COc1ccccc1Nc1nc(NCCO)c2ccccc2n1	i	i	nt	nt	nt	i
Cc1sc2nc(NCCO)[nH]c(=O)c2c1C	i	i	i	i	72	i
O=C(CSc1nnc(-c2ccncc2)n1-c1ccccc1)NC1CC1	i	i	i	i	i	i
Oc1c(Br)cc(Cl)cc1C=Nc1ccc(N2CCOCC2)cc1	i	i	i	i	i	i
Cn1nc([N+](=O)[O-])nc1Sc1cccc2cccnc12	i	65	i	i	i	i
